{"source": "ChEMBL document CHEMBL4823260", "about": "“From High-Throughput Screening to Target Validation: Benzo[d]isothiazoles as Potent and Selective Agonists of Human Transient Receptor Potential Cation Channel Subfamily M Member 5 Possessing In Vivo Gastrointestinal Prokinetic Activity in Rodents” (J Med Chem, 2021)", "key": {"[1]": {"test": "Protein binding in rat plasma assessed as unbound fraction measured after 5 hrs by equilibrium dialysis based HPLC/UPLC-MS/MS analysis", "format": "ADME, cell-free"}, "[2]": {"test": "AUClast in CD-1 mouse at 1 mg/kg, iv measured up to 24 hrs", "format": "ADME, organism-based", "parameters": "route intravenous, dose 1 mg/kg, time <=24", "details": "in vivo"}, "[3]": {"test": "AUClast in CD-1 mouse at 10 mg/kg, po measured up to 24 hrs", "format": "ADME, organism-based", "parameters": "route oral, dose 10 mg/kg, time <=24", "details": "in vivo"}, "[4]": {"test": "Oral bioavailability in CD-1 mouse at 10 mg/kg measured up to 24 hrs", "format": "ADME, organism-based", "details": "in vivo"}, "[5]": {"test": "Volume of distribution at steady state in CD-1 mouse at 1 mg/kg, iv measured up to 24 hrs", "format": "ADME, organism-based", "details": "in vivo, read-out: Vdss"}, "[6]": {"system": "Mus musculus", "test": "Gastroprokinetic activity in CD-1 mouse assessed as stimulation of gastrointestinal motility by measuring fecal number at 1 mg/kg, po measured after 6 hrs (reference value: 20.1 +/-1.4)", "format": "functional"}, "[7]": {"test": "Drug concentration in C57BL6 mouse ileum at 100 mg/kg, po administered as single dose measured after 24 hrs by LC-MS/MS analysis", "format": "ADME, organism-based", "details": "read-out: Ct", "outline": "(§1)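 Single oral dose of 1, 3 or 100 mg/kg in mouse. Plasma (ng/mL) and colon and ileum (ng/g) exposure sampled at 6, 24 and 48 h, and at 72 h for the top dose; mean values reported.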"}, "[8]": {"test": "Drug concentration in C57BL6 mouse colon at 100 mg/kg, po administered as single dose measured after 48 hrs by LC-MS/MS analysis", "format": "ADME, organism-based", "details": "read-out: Ct", "outline": "as §1"}, "[9]": {"test": "Drug concentration in C57BL6 mouse colon at 3 mg/kg, po administered as single dose measured after 24 to 48 hrs by LC-MS/MS analysis", "format": "ADME, organism-based", "details": "in vivo, time 24-48 hrs", "outline": "as §1"}, "[10]": {"test": "Drug concentration in C57BL6 mouse ileum at 3 mg/kg, po administered as single dose measured after 6 to 48 hrs by LC-MS/MS analysis", "format": "ADME, organism-based", "details": "in vivo, time 6-48 hrs", "outline": "as §1"}, "[11]": {"system": "Mus musculus", "test": "Gastroprokinetic activity in CD-1 mouse assessed as stimulation of gastrointestinal motility by measuring total fecal weight at 10 mg/kg, po measured after 6 hrs (reference value: 0.43 +/-0.05 g)"}, "[12]": {"system": "Mus musculus", "test": "Gastroprokinetic activity in CD-1 mouse assessed as stimulation of gastrointestinal motility by measuring total fecal weight at 100 mg/kg, po measured after 2 hrs (reference value: 0.13 +/-0.02 g)", "format": "functional"}, "[13]": {"system": "Mus musculus", "test": "Gastroprokinetic activity in CD-1 mouse assessed as stimulation of gastrointestinal motility by measuring fecal number at 100 mg/kg, po measured after 2 hrs (reference value: 5.3 +/-0.7)", "format": "functional"}, "[14]": {"test": "Drug concentration in C57BL6 mouse colon at 100 mg/kg, po administered as single dose measured after 72 hrs by LC-MS/MS analysis", "format": "ADME, organism-based", "outline": "as §1"}, "[15]": {"test": "Drug concentration in C57BL6 mouse colon at 100 mg/kg, po administered as single dose measured after 6 hrs by LC-MS/MS analysis", "format": "ADME, organism-based", "details": "read-out: Ct", "outline": "as §1"}, "[16]": {"system": "Mus musculus", "test": "Gastroprokinetic activity in CD-1 mouse assessed as stimulation of gastrointestinal motility by measuring total fecal weight at 10 mg/kg, po measured after 1 hrs (reference value: 0.08 +/-0.02 g)", "format": "functional"}, "[17]": {"system": "Mus musculus", "test": "Gastroprokinetic activity in CD-1 mouse assessed as stimulation of gastrointestinal motility by measuring total fecal weight at 100 mg/kg, po measured after 1 hrs (reference value: 0.08 +/-0.02 g)", "format": "functional"}, "[18]": {"system": "Mus musculus", "test": "Gastroprokinetic activity in CD-1 mouse assessed as stimulation of gastrointestinal motility by measuring total fecal weight at 1 mg/kg, po measured after 6 hrs (reference value: 0.43 +/-0.05 g)", "format": "functional"}, "[19]": {"test": "Drug concentration in C57BL6 mouse plasma at 1 mg/kg, po administered as single dose measured after 6 to 48 hrs by LC-MS/MS analysis", "format": "ADME, organism-based", "details": "in vivo, time 6-48 hrs", "outline": "as §1"}, "[20]": {"test": "Drug concentration in C57BL6 mouse ileum at 1 mg/kg, po administered as single dose measured after 6 to 48 hrs by LC-MS/MS analysis", "format": "ADME, organism-based", "details": "in vivo, time 6-48 hrs", "outline": "as §1"}, "[21]": {"system": "Mus musculus", "test": "Gastroprokinetic activity in CD-1 mouse assessed as stimulation of gastrointestinal motility by measuring fecal number at 100 mg/kg, po measured after 6 hrs (reference value: 20.1 +/-1.4)", "format": "functional"}, "[22]": {"system": "Mus musculus", "test": "Gastroprokinetic activity in CD-1 mouse assessed as stimulation of gastrointestinal motility by measuring fecal number at 10 mg/kg, po measured after 1 hrs (reference value: 3 +/-0.8)", "format": "functional"}, "[23]": {"system": "Mus musculus", "test": "Gastroprokinetic activity in CD-1 mouse assessed as stimulation of gastrointestinal motility by measuring fecal number at 1 mg/kg, po measured after 2 hrs (reference value: 5.3 +/-0.7)", "format": "functional"}, "[24]": {"system": "Mus musculus", "test": "Gastroprokinetic activity in CD-1 mouse assessed as stimulation of gastrointestinal motility by measuring fecal number at 100 mg/kg, po measured after 1 hrs (reference value: 3 +/-0.8)", "format": "functional"}, "[25]": {"test": "Drug concentration in C57BL6 mouse colon at 1 mg/kg, po administered as single dose measured after 24 to 48 hrs by LC-MS/MS analysis", "format": "ADME, organism-based", "details": "in vivo, time 24-48 hrs", "outline": "as §1"}, "[26]": {"test": "Drug concentration in C57BL6 mouse ileum at 100 mg/kg, po administered as single dose measured after 6 hrs by LC-MS/MS analysis", "format": "ADME, organism-based", "details": "read-out: Ct", "outline": "as §1"}, "[27]": {"test": "Drug concentration in C57BL6 mouse ileum at 100 mg/kg, po administered as single dose measured after 48 to 72 hrs by LC-MS/MS analysis", "format": "ADME, organism-based", "details": "in vivo, time 48-72 hrs", "outline": "as §1"}, "[28]": {"system": "Mus musculus", "test": "Gastroprokinetic activity in CD-1 mouse assessed as stimulation of gastrointestinal motility by measuring total fecal weight at 100 mg/kg, po measured after 3 hrs (reference value: 0.21 +/-0.03 g)", "format": "functional"}, "[29]": {"test": "Drug concentration in C57BL6 mouse plasma at 100 mg/kg, po administered as single dose measured after 6 hrs by LC-MS/MS analysis", "format": "ADME, organism-based", "outline": "as §1"}, "[30]": {"system": "Mus musculus", "test": "Gastroprokinetic activity in CD-1 mouse assessed as stimulation of gastrointestinal motility by measuring fecal number at 10 mg/kg, po measured after 6 hrs (reference value: 20.1 +/-1.4)", "format": "functional"}, "[31]": {"test": "Drug concentration in C57BL6 mouse colon at 3 mg/kg, po administered as single dose measured after 6 hrs by LC-MS/MS analysis", "format": "ADME, organism-based", "details": "read-out: Ct", "outline": "as §1"}, "[32]": {"system": "Mus musculus", "test": "Gastroprokinetic activity in CD-1 mouse assessed as stimulation of gastrointestinal motility by measuring total fecal weight at 10 mg/kg, po measured after 3 hrs (reference value: 0.21 +/-0.03 g)"}, "[33]": {"system": "Mus musculus", "test": "Gastroprokinetic activity in CD-1 mouse assessed as stimulation of gastrointestinal motility by measuring total fecal weight at 10 mg/kg, po measured after 2 hrs (reference value: 0.13 +/-0.02 g)", "format": "functional"}, "[34]": {"test": "Effect on locomotor activity in CD-1 mouse at 1 to 100 mg/kg, po measured up to 6 hrs", "format": "organism-based", "details": "in vivo, dose 1-100 mg/kg"}}}
{"smiles": "Clc1cnc(CNc2ccc3sncc3c2)s1", "values": [{"measurement": "fraction unbound at 5 h", "setting": "[1]", "result": "< 0.01"}]}
{"smiles": "Clc1cnc(CNc2ccc3cnsc3c2)s1", "values": [{"measurement": "AUClast", "setting": "[2]", "result": 0.541, "unit": "µg·h/mL"}, {"measurement": "AUC(0-t) at 24 h", "setting": "[3]", "result": 0.0943, "unit": "µg·h/mL"}, {"measurement": "bioavailability", "setting": "[4]", "result": 1.54, "unit": "%"}, {"measurement": "Vd", "setting": "[5]", "result": 1.12, "unit": "L/kg"}]}
{"smiles": "Clc1cnc(CNc2cc3sncc3cc2Cl)s1", "values": [{"measurement": "Activity", "setting": "[6]", "result": 24.3}, {"measurement": "concentration at 24 h", "setting": "[7]", "result": 202, "unit": "ng/g"}, {"measurement": "concentration at 48 h", "setting": "[8]", "result": 58, "unit": "ng/g"}, {"measurement": "Ct", "setting": "[9]", "result": "< 20", "unit": "ng/mL"}, {"measurement": "Ct", "setting": "[10]", "result": "< 20", "unit": "ng/mL"}, {"measurement": "Activity", "setting": "[11]", "result": 0.39, "unit": "g"}, {"measurement": "Activity", "setting": "[12]", "result": 0.31, "unit": "g"}, {"measurement": "Activity", "setting": "[13]", "result": 10.2}, {"measurement": "concentration at 72 h", "setting": "[14]", "result": "< 0.02", "unit": "µg/mL"}, {"measurement": "concentration at 6 h", "setting": "[15]", "result": 2620, "unit": "ng/g"}, {"measurement": "Activity", "setting": "[16]", "result": 0.08, "unit": "g"}, {"measurement": "Activity", "setting": "[17]", "result": 0.12, "unit": "g"}, {"measurement": "Activity", "setting": "[18]", "result": 0.45, "unit": "g"}, {"measurement": "Cp", "setting": "[19]", "result": "< 0.02", "unit": "µg/mL"}, {"measurement": "Ct", "setting": "[20]", "result": "< 20", "unit": "ng/mL"}, {"measurement": "Activity", "setting": "[21]", "result": 16.3}, {"measurement": "Activity", "setting": "[22]", "result": 3.4}, {"measurement": "Activity", "setting": "[23]", "result": 7.5}, {"measurement": "Activity", "setting": "[24]", "result": 4}, {"measurement": "Ct", "setting": "[25]", "result": "< 20", "unit": "ng/mL"}, {"measurement": "concentration at 6 h", "setting": "[26]", "result": 7380, "unit": "ng/g"}, {"measurement": "Ct", "setting": "[27]", "result": "< 20", "unit": "ng/mL"}, {"measurement": "Activity", "setting": "[28]", "result": 0.41, "unit": "g"}, {"measurement": "concentration at 6 h", "setting": "[29]", "result": 0.0226, "unit": "µg/mL"}, {"measurement": "Activity", "setting": "[30]", "result": 18.5}, {"measurement": "concentration at 6 h", "setting": "[31]", "result": 143, "unit": "ng/g"}, {"measurement": "Activity", "setting": "[32]", "result": 0.23, "unit": "g"}, {"measurement": "Activity", "setting": "[33]", "result": 0.18, "unit": "g"}, {"measurement": "Activity", "setting": "[34]", "result": "Non-Toxic"}]}
